In ChEMBL document CHEMBL1126584 (J Med Chem, 1993):

The molecules below were run against T1, D(2) dopamine receptor (Rattus norvegicus, UniProt P61169) (assay: Compound was tested for binding affinity against D2 receptor in rat corpus striatum, using [3H]sulpiride as the radioligand).
Assay type: tissue-based
Method in brief: (§1)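 Fresh rat striatum homogenised in 50 mM Tris-HCl pH 7.5, pellet resuspended in buffer with 100 mM NaCl to 3.75 mg wet weight/mL. Incubated with 3 nM [3H]sulpiride for 60 min at 25 °C, in triplicate; 10 μM haloperidol defined nonspecific binding. Filtration on polyethyleneimine-treated filters; IC50 from concentration-response curves converted to Ki by Cheng-Prusoff; mean of at least three determinations.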

T1 sequence (P61169 whole entry): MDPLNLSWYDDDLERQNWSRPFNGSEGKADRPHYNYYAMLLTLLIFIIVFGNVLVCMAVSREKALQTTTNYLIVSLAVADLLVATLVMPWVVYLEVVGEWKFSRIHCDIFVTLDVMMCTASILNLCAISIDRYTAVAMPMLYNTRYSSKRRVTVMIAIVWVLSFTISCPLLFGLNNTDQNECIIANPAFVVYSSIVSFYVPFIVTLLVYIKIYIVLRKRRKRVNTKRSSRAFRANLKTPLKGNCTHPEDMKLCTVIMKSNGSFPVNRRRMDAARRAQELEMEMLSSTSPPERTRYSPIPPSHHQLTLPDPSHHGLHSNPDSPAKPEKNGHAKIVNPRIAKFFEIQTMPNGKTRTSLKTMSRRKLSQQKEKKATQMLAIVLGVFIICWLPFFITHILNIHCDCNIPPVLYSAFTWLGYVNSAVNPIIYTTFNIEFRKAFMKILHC

| SMILES | Ki [nM] |
| --- | --- |
| c1ccc2c3c([nH]c2c1)CC1CCC3N1 (stereo not drawn) | > 100000 |

What follows are molecules tested against T1, D(2) dopamine receptor (assay: Binding affinity against D2 receptor in rat corpus striatum using [3H]sulpiride as the radioligand).
Assay type: tissue-based
Method in brief: as §1

| SMILES | Ki [nM] |
| --- | --- |
| Fc1ccc2[nH]c3c(c2c1)C1CCC(C3)N1Cc1ccccc1 (stereo not drawn) | 2420 |
| c1coc(CCCCN2C3CCC2c2c([nH]c4ccccc24)C3)c1 (single isomer, unassigned; (+)) | 330 |
| c1coc(CCCCN2C3CCC2c2c([nH]c4ccccc24)C3)c1 (single isomer, unassigned; (-)) | 3150 |
| c1ccc(-n2c3c(c4ccccc42)C2CCC(C3)N2)cc1 (stereo not drawn) | 10000 |
| CCN1C2CCC1c1c([nH]c3ccccc13)C2 (stereo not drawn) | > 10000 |
| c1coc(CCCCN2C3CCC2c2c([nH]c4ccccc24)C3)c1 (racemic) | 1270 |
| CN(CCN1C2CCC1c1c([nH]c3ccccc13)C2)C(=O)Cc1ccc(Cl)c(Cl)c1 (stereo not drawn) | 3790 |
| CC/C=C/N1C2CCC1c1c([nH]c3ccccc13)C2 (stereo not drawn) | 710 |
| O=C1CC2(CCCC2)CC(=O)N1CCCCN1C2CCC1c1c([nH]c3ccccc13)C2 (stereo not drawn) | 3000 |
| c1ccc(CCCCN2C3CCC2c2c(n(-c4ccccc4)c4ccccc24)C3)cc1 (stereo not drawn) | 1570 |
| O=C(CCCN1C2CCC1c1c([nH]c3ccccc13)C2)c1ccc(F)cc1 (stereo not drawn) | 270 |
| c1ccc(CCCCN2C3CCC2c2c([nH]c4ccccc24)C3)cc1 (stereo not drawn) | 733 |
| CCCN1C2CCC1c1c([nH]c3ccccc13)C2 (stereo not drawn) | 11200 |
| c1ccc2c3c([nH]c2c1)CC1CCC3N1CCCCc1nccs1 (stereo not drawn) | 2230 |
| c1coc(CCCCN2C3CCC2c2c([nH]c4ccccc24)C3)c1 (stereo in doubt; 40) | 1270 |
| c1csc(CCCCN2C3CCC2c2c([nH]c4ccccc24)C3)c1 (stereo not drawn) | 620 |
| c1ccc2c(c1)CN(CCN1C3CCC1c1c([nH]c4ccccc14)C3)C2 (stereo not drawn) | 2000 |
